Experimental data taken from ChEMBL document CHEMBL3297742, “Tetrahydronaphthyridine and dihydronaphthyridinone ethers as positive allosteric modulators of the metabotropic glutamate receptor 5 (mGlu₅)” (J Med Chem, 2014).

Tests used:
[1] = target: Metabotropic glutamate receptor 5 (Rattus norvegicus) (UniProt P31424); test: Positive allosteric modulator activity at rat mGlu5 receptor expressed in HEK293 cells assessed as potentiation of glutamate-induced calcium mobilization at 30 uM by fluorescence assay relative to glutamate; format: functional, cell-based
Summary of the method: (§1)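 HEK293 cells stably expressing rat mGlu5, 15000 cells/well, grown overnight, loaded with 1 µM Fluo-4AM for 50 min at 37 °C in HBSS/20 mM HEPES/2.5 mM probenecid pH 7.4. Compound added, then an EC20 of glutamate 140 s later and an EC80 90–120 s after that. Fluorescence over basal normalized to maximal glutamate response (100 µM glutamate); compound at up to 30 µM; ≥3 independent determinations.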

[2] = target: T1, Metabotropic glutamate receptor 5 (Rattus norvegicus, UniProt P31424); test: Positive allosteric modulator activity at rat mGlu5 receptor expressed in HEK293 cells assessed as potentiation of glutamate-induced calcium mobilization by fluorescence assay; format: functional, cell-based; summary of the method: as §1
Plasma [3] = test: Fraction unbound in human plasma; format: ADME, cell-free
Plasma [4] = test: (§2) Fraction unbound in rat plasma; format: ADME, cell-free
[5] = as §2; format: ADME, cell-free
[6] = target: Metabotropic glutamate receptor 3 (Rattus norvegicus) (UniProt P31422); test: Negative allosteric modulator activity at rat mGlu3 receptor expressed in HEK293 cells assessed as negative cooperativity fold shift of glutamate concentration response curve for GIRK channel-mediated thallium flux at 10 uM treated 140s prior to glutamate challenge by fluorescence analysis; format: cell-based
Summary of the method: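 HEK293-GIRK cells expressing rat mGlu2, 3, 4, 6, 7 or 8, 15000 cells/well. Vehicle or 10 µM compound added, then 140 s later a glutamate CRC (L-AP4 for mGlu7) in thallium buffer (12 mM thallium sulfate, 10 mM HEPES). Thallium flux through GIRK read by fluorescence.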

[7] = target: T1, Metabotropic glutamate receptor 5; test: Partial antagonist activity at rat mGlu5 receptor expressed in HEK293 cells; format: cell-based
[8] = target: Metabotropic glutamate receptor 5 (Rattus norvegicus) (UniProt P31424); test: Partial antagonist activity at rat mGlu5 receptor expressed in HEK293 cells relative to glutamate; format: cell-based

T1 sequence (P31424 whole entry): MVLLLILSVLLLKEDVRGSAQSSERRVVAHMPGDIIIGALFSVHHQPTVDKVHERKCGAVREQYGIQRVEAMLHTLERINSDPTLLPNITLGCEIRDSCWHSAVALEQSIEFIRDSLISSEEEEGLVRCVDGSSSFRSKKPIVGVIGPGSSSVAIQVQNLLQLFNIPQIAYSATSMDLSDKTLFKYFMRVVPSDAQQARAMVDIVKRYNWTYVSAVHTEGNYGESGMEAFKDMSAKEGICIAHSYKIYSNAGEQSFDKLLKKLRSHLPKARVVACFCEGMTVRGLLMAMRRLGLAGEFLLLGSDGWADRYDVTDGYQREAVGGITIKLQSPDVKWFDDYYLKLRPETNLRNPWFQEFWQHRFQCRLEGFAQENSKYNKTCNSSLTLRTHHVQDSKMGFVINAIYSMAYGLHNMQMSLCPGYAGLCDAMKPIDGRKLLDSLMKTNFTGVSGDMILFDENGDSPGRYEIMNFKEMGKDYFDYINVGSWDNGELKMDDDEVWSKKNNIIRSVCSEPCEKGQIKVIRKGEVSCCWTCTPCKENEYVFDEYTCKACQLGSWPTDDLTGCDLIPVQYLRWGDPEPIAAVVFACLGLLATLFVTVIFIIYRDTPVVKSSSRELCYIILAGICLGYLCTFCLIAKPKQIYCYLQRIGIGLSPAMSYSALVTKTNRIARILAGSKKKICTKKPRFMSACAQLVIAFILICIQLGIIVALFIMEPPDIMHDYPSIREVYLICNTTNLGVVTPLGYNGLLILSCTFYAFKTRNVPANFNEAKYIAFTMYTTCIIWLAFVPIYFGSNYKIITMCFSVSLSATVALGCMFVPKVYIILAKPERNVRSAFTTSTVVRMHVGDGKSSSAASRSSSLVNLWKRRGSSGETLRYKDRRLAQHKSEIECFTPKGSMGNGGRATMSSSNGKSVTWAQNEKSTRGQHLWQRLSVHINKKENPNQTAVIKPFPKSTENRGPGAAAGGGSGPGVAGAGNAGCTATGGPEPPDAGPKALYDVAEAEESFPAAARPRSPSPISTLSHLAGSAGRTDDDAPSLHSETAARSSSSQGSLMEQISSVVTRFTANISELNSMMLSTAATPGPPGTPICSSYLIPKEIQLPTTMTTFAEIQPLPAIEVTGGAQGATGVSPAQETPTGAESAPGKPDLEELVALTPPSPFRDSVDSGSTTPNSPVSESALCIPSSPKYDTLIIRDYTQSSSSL
Sequence of Metabotropic glutamate receptor 5 (Rattus norvegicus) (P31424 21-1203 limits assumed): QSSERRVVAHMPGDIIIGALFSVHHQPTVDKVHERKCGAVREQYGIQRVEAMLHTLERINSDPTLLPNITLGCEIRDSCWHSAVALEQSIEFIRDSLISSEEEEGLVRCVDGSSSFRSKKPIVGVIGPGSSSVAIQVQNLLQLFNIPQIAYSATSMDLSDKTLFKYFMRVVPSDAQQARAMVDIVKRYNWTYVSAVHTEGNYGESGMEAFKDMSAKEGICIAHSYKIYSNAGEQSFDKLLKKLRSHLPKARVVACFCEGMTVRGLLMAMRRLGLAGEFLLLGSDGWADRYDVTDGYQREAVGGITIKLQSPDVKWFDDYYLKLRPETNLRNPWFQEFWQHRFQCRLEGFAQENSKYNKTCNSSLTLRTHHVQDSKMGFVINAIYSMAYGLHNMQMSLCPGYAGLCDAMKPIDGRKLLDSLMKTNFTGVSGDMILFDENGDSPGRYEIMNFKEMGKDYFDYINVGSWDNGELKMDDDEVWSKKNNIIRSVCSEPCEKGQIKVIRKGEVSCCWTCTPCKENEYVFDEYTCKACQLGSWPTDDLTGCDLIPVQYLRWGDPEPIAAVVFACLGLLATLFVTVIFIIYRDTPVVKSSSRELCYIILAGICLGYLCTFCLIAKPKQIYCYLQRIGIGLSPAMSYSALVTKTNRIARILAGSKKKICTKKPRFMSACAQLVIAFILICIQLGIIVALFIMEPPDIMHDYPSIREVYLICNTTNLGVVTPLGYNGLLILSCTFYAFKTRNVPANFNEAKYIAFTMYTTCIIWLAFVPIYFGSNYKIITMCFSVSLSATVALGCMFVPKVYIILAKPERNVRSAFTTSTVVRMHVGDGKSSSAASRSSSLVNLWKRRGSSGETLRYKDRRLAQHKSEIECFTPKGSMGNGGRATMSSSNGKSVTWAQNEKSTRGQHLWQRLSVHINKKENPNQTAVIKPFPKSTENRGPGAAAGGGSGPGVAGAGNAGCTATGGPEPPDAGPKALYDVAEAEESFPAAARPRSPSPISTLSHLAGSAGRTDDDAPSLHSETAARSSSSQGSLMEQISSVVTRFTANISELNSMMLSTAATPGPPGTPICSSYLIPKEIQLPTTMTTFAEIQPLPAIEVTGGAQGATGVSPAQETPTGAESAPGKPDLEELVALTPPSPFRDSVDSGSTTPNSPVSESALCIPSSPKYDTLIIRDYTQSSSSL
Sequence of Metabotropic glutamate receptor 3 (Rattus norvegicus) (P31422 23-879 limits assumed): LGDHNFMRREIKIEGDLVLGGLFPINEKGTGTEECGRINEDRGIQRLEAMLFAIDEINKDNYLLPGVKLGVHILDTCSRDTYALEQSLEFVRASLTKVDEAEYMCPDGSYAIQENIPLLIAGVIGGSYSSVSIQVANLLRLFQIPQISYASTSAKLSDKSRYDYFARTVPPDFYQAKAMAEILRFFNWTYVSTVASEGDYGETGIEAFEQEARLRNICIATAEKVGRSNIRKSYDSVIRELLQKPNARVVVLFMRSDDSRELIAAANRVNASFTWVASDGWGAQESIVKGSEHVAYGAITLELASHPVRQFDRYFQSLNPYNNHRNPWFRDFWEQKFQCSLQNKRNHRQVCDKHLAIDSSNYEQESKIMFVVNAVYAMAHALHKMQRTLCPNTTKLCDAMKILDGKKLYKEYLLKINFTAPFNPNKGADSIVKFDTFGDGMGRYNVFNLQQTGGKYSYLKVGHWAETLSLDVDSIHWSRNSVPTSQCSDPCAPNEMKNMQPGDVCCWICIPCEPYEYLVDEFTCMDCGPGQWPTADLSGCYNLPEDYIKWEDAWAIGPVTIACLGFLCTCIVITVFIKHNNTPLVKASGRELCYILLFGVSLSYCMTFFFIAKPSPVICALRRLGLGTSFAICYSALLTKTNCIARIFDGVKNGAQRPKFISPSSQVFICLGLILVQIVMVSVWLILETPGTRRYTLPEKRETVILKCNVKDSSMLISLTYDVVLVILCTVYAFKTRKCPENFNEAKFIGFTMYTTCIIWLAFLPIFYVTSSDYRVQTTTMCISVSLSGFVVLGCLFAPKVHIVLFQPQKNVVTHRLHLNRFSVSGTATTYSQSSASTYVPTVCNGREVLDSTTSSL

SMILES | %max [1] [%] | EC50 ([2]; read-out: EC50) [µM] | Activity [1] [%] | further results
CC(C)CN1CCc2nc(COc3cccc(F)c3)ccc2C1=O | 38 | 1.15 |  | 
O=C1c2ccc(OCc3cccc(F)c3)nc2CCN1c1ccc(F)cn1 | 50 | 0.212 |  | Fu (Plasma [3]): 0.01; Fu (Plasma [4]): 0.025
O=C1NCCc2nc(OCc3ccccc3Cl)ccc21 |  |  | < 10 | 
CC1(CN2CCc3nc(OCc4cccc(F)c4)ccc3C2=O)COC1 | 39 | 2.47 |  | 
O=C1c2ccc(OCc3cccc(F)c3)nc2CCN1CC1CC1 |  |  | < 10 | 
O=C1c2ccc(OCc3ccccc3)nc2CCN1Cc1ccccc1 | 23 | 2.77 |  | 
O=C1c2ccc(COc3cccc(F)c3)nc2CCN1CC1CC1 | 33 | > 10 |  | 
O=C(c1ccc(F)cc1)N1CCc2ncc(OCc3ccccc3)cc2C1 |  |  |  | IC50 [7]: 7.81 µM; Emin [8]: 53%
O=C1NCCc2nc(OCc3ccc(Cl)cc3)ccc21 |  |  | < 10 | 
O=C1NCCc2nc(OCc3cccc(Cl)c3)ccc21 | 43 | 0.062 |  | 
O=C1c2ccc(OCc3cccc(F)c3)nc2CCN1c1ccc(F)cc1 | 38 | 0.118 |  | 
CC(C)CN1CCc2nc(OCc3cccc(F)c3)ccc2C1=O |  |  | < 10 | 
O=C1NCCc2nc(COc3cccc(F)c3)ccc21 | 34 | > 10 |  | 
O=C1c2ccc(COc3cccc(F)c3)nc2CCN1c1ccc(F)cn1 | 59 | 0.595 |  | 
O=C1c2ccc(COc3cccc(F)c3)nc2CCN1c1ccc(F)cc1 | 72 | 0.097 |  | Fu (Plasma [3]): 0.014; Fu (Plasma [4]): 0.029; fold change (FC) [6]: 0.2
O=C(c1cccc(F)c1)N1CCc2ncc(OCc3cccc(F)c3)cc2C1 | 30 | 1.63 |  | 
O=C(C1CC1)N1CCc2ncc(OCc3cccc(F)c3)cc2C1 |  |  | < 10 | 
O=C1c2ccc(COc3cccc(F)c3)nc2CCN1Cc1ccccc1 | 38 | > 10 |  | 
O=C1NCCc2nc(OCc3cccnc3)ccc21 |  |  | < 10 | 
CCCCOc1ccc2c(n1)CCNC2=O |  |  | < 10 | 
O=C1NCCc2nc(COc3ccccc3)ccc21 | 43 | > 10 |  | 
O=C(c1ccc(F)cc1)N1CCc2ncc(COc3ccc(F)cc3)cc2C1 | 53 | 1.77 |  | 
O=C1NCCc2nc(OCc3ccccn3)ccc21 |  |  | < 10 | 
O=C1NCCc2nc(OCc3ccccc3F)ccc21 | 68 | 1.17 |  | 
CCCCOc1ccc2c(n1)CCN(c1ccc(F)cc1F)C2=O |  |  | < 10 | 
O=C1c2ccc(OCc3cccc(F)c3)nc2CCN1CC1CCC1 | 36 | 0.444 |  | 
O=C1c2ccc(OCc3cccc(F)c3)nc2CCN1Cc1ccccc1 | 36 | 3.17 |  | 

Second part, led by results:

%max [1] [%] | EC50 ([2]; read-out: EC50) [µM] | Activity [1] [%] | SMILES | further results
 |  | < 10 | O=C1c2ccc(OCc3ccccc3)nc2CCN1Cc1ccccn1 | 
68 | 0.198 |  | O=C1c2ccc(COc3ccccc3)nc2CCN1c1ccc(F)cc1 | Fu (Plasma [3]): 0.021; fraction unbound [5]: 0.036
69 | 0.64 |  | O=C(c1ccc(F)cc1)N1CCc2ncc(COc3ccccc3)cc2C1 | 
 |  | < 10 | O=C(c1ccccc1)N1CCc2ncc(OCc3ccccc3)cc2C1 | 
 |  | < 10 | CN1CCc2nc(OCc3cccc(F)c3)ccc2C1=O | 
81 | 0.538 |  | O=C1c2ncc(COc3ccccc3)cc2CCN1c1ccc(F)cc1 | Fu (Plasma [3]): 0.096; Fu (Plasma [4]): 0.11; fold change (FC) [6]: 0.3
69 | 1.09 |  | O=C(c1ccc(F)cc1)N1CCc2ncc(COc3cccc(F)c3)cc2C1 | 
 |  | < 10 | O=C1NCCc2cc(COc3ccccc3)cnc21 | 
 |  | < 10 | CN1CCc2nc(COc3cccc(F)c3)ccc2C1=O | 
 |  | < 10 | CC(N1CCc2cc(COc3ccccc3)ncc2C1=O)C(C)(C)C (stereo not drawn) | 
 |  | < 10 | CN1CCc2cc(COc3ccccc3)ncc2C1=O | 
 |  | < 10 | O=C1NCCc2cc(COc3ccccc3)ncc21 | 
54 | 1.03 |  | O=C1NCCc2nc(OCc3ccccc3)ccc21 | EC50 ([2]; read-out: pEC50 (converted)): 1.05 µM
 |  | < 10 | CN1CCc2cc(COc3ccccc3)cnc2C1=O | 
 |  | < 10 | C[C@@H](N1CCc2cc(COc3ccccc3)cnc2C1=O)C(C)(C)C | 
30 | 0.403 |  | O=C1c2cnc(COc3ccccc3)cc2CCN1c1ccc(F)cc1 | 
